Columns and labels:
Type in all cases: functional, Salmonella enterica subsp. enterica serovar Typhimurium
[1] = tested on: Salmonella typhimurium; assay: Antimicrobial activity against Salmonella enterica serovar Typhimurium CS9 with GyrA S83F, D87N, ParC S80I mutation
Procedure, shortened: (§1)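 MICs measured by broth microdilution on the Sensititre automated system and interpreted by CLSI broth microdilution standards. Ciprofloxacin was also tested by agar dilution, widening the range to 0.0075–128 μg/ml. Quality control strains were E. coli ATCC 25922 and 35218, E. faecalis ATCC 29212, S. aureus ATCC 29213 and P. aeruginosa ATCC 27853.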

[2] = tested on: Salmonella typhimurium; assay: Antimicrobial activity against Salmonella enterica serovar Typhimurium S21-3 with GyrA S83F, ParC S80I mutation; procedure, shortened: as §1
[3] = tested on: Salmonella typhimurium; assay: Antimicrobial activity against Salmonella enterica serovar Typhimurium CS3 tolC::Kan with GyrA S83F, D87N, parC S80I mutation; procedure, shortened: as §1
[4] = tested on: Salmonella typhimurium; assay: Antimicrobial activity against Salmonella enterica serovar Typhimurium CS3 with GyrA S83F, D87N, ParC S80I mutation; procedure, shortened: as §1
[5] = tested on: Salmonella typhimurium; assay: Antimicrobial activity against Salmonella enterica serovar Typhimurium S21-4 with GyrA S83F, ParC S80I mutation; procedure, shortened: as §1
[6] = tested on: Salmonella typhimurium; assay: Antimicrobial activity against Salmonella enterica serovar Typhimurium CHS18 gyrA+ with GyrA S38F mutation; procedure, shortened: as §1
[7] = tested on: Salmonella typhimurium; assay: Antimicrobial activity against Salmonella enterica serovar Typhimurium CS3 gyrA+ with GyrA S83F, D87N, ParC S80I mutation; procedure, shortened: as §1
[8] = tested on: Salmonella typhimurium; assay: Antimicrobial activity against Salmonella enterica serovar Typhimurium CS1 gyrA+ with GyrA S83F, D87N, ParC S80I mutation; procedure, shortened: as §1
[9] = tested on: Salmonella typhimurium; assay: Antimicrobial activity against Salmonella enterica serovar Typhimurium S21-4 tolC::Kan with GyrA S83F, ParC S80I mutation; procedure, shortened: as §1
[10] = tested on: Salmonella typhimurium; assay: Antimicrobial activity against Salmonella enterica serovar Typhimurium CS3 acrAB::Kan with GyrA S83F, D87N, ParC S80I mutation; procedure, shortened: as §1
[11] = tested on: Salmonella typhimurium; assay: Antimicrobial activity against Salmonella enterica serovar Typhimurium S21 gyrA+; procedure, shortened: as §1
[12] = tested on: Salmonella typhimurium; assay: Antimicrobial activity against Salmonella enterica serovar Typhimurium CHS14 with GyrA D87G mutation; procedure, shortened: as §1
[13] = tested on: Salmonella typhimurium; assay: Antimicrobial activity against Salmonella enterica serovar Typhimurium CS9 gyrA+ with GyrA S83F, D87N, ParC S80I mutation; procedure, shortened: as §1
[14] = tested on: Salmonella typhimurium; assay: Antimicrobial activity against Salmonella enterica serovar Typhimurium S21-2 acrAB::Kan with GyrA S83F, ParC S80I mutation; procedure, shortened: as §1
[15] = tested on: Salmonella typhimurium; assay: Antimicrobial activity against Salmonella enterica serovar Typhimurium CHS38 with GyrA D87G mutation; procedure, shortened: as §1
[16] = tested on: Salmonella typhimurium; assay: Antimicrobial activity against Salmonella enterica serovar Typhimurium CHS38 gyrA+ with GyrA D87G mutation; procedure, shortened: as §1
[17] = tested on: Salmonella typhimurium; assay: Antimicrobial activity against Salmonella enterica serovar Typhimurium CS1 tolC::Kan with GyrA S83F, D87N, ParC S80I mutation; procedure, shortened: as §1
[18] = tested on: Salmonella typhimurium; assay: Antimicrobial activity against Salmonella enterica serovar Typhimurium S21-3 acrAB::Kan with GyrA S83F, ParC S80I mutation; procedure, shortened: as §1
[19] = tested on: Salmonella typhimurium; assay: Antimicrobial activity against Salmonella enterica serovar Typhimurium S21-4 gyrA+ with ParC S80I mutation; procedure, shortened: as §1
[20] = tested on: Salmonella typhimurium; assay: Antimicrobial activity against Salmonella enterica serovar Typhimurium CHS18 tolC::Kan with GyrA S38F mutation; procedure, shortened: as §1
[21] = tested on: Salmonella typhimurium; assay: Antimicrobial activity against Salmonella enterica serovar Typhimurium CHS14 tolC::Kan with GyrA D87G mutant; procedure, shortened: as §1
[22] = tested on: Salmonella typhimurium; assay: Antimicrobial activity against Salmonella enterica serovar Typhimurium CHS14 gyrA+ with GyrA D87G mutation; procedure, shortened: as §1
[23] = tested on: Salmonella typhimurium; assay: Antimicrobial activity against Salmonella enterica serovar Typhimurium S21-3 gyrA+ with ParC S80I mutation; procedure, shortened: as §1
[24] = tested on: Salmonella typhimurium; assay: Antimicrobial activity against Salmonella enterica serovar Typhimurium S21-1 tolC::Kan with GyrA S83F mutation; procedure, shortened: as §1
[25] = tested on: Salmonella typhimurium; assay: Antimicrobial activity against Salmonella enterica serovar Typhimurium CS1 acrAB::Kan with GyrA S83F, D87N, ParC S80I mutation; procedure, shortened: as §1
[26] = tested on: Salmonella typhimurium; assay: Antimicrobial activity against Salmonella enterica serovar Typhimurium CS9 acrAB::Kan with GyrA S83F, D87N, ParC S80I mutation; procedure, shortened: as §1
[27] = tested on: Salmonella typhimurium; assay: Antimicrobial activity against Salmonella enterica serovar Typhimurium S21-3 tolC::Kan with GyrA S83F, ParC S80I mutation; procedure, shortened: as §1
[28] = tested on: Salmonella typhimurium; assay: Antimicrobial activity against Salmonella enterica serovar Typhimurium CHS38 tolC::Kan with GyrA D87G mutation; procedure, shortened: as §1
[29] = tested on: Salmonella typhimurium; assay: Antimicrobial activity against Salmonella enterica serovar Typhimurium GyrA S21-1 acrAB::Kan with GyrA S83F mutation; procedure, shortened: as §1
[30] = tested on: Salmonella typhimurium; assay: Antimicrobial activity against Salmonella enterica serovar Typhimurium CS1 with GyrA S83F, D87N, ParC S80I mutation; procedure, shortened: as §1
[31] = tested on: Salmonella typhimurium; assay: Antimicrobial activity against Salmonella enterica serovar Typhimurium S21; procedure, shortened: as §1
[32] = tested on: Salmonella typhimurium; assay: Antimicrobial activity against Salmonella enterica serovar Typhimurium CHS38 acrAB::Kan with GyrA D87G mutation; procedure, shortened: as §1
[33] = tested on: Salmonella typhimurium; assay: Antimicrobial activity against Salmonella enterica serovar Typhimurium CS9 tolC::Kan with GyrA S83F, D87N, ParC S80I mutation; procedure, shortened: as §1
[34] = tested on: Salmonella typhimurium; assay: Antimicrobial activity against Salmonella enterica serovar Typhimurium S21-1 gyrA+; procedure, shortened: as §1
[35] = tested on: Salmonella typhimurium; assay: Antimicrobial activity against Salmonella enterica serovar Typhimurium S21-2 tolC::Kan with GyrA S83F, ParC S80I mutation; procedure, shortened: as §1
[36] = tested on: Salmonella typhimurium; assay: Antimicrobial activity against Salmonella enterica serovar Typhimurium CHS18 acrAB::Kan with GyrA S38F mutation; procedure, shortened: as §1
[37] = tested on: Salmonella typhimurium; assay: Antimicrobial activity against Salmonella enterica serovar Typhimurium S21-2 with GyrA S83F, ParC S80I mutation; procedure, shortened: as §1
[38] = tested on: Salmonella typhimurium; assay: Antimicrobial activity against Salmonella enterica serovar Typhimurium S21 tolC::Kan
Procedure, shortened: (§2)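 MICs by automated broth microdilution panels, interpreted to CLSI broth microdilution standards. Ciprofloxacin additionally tested by agar dilution across 0.0075 to 128 μg/ml. Quality control strains: E. coli ATCC 25922 and 35218, Enterococcus faecalis ATCC 29212, S. aureus ATCC 29213, P. aeruginosa ATCC 27853. Test strains are kanamycin-marked deletion mutants of ground-beef isolate S21.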

[39] = tested on: Salmonella typhimurium; assay: Antimicrobial activity against Salmonella enterica serovar Typhimurium CHS14 acrAB::Kan with GyrA D87G mutation; procedure, shortened: as §1
[40] = tested on: Salmonella typhimurium; assay: Antimicrobial activity against Salmonella enterica serovar Typhimurium CHS18 with GyrA S38F mutation; procedure, shortened: as §1
[41] = tested on: Salmonella typhimurium; assay: Antimicrobial activity against Salmonella enterica serovar Typhimurium S21-1 GyrA S83F mutant; procedure, shortened: as §1
[42] = tested on: Salmonella typhimurium; assay: Antimicrobial activity against Salmonella enterica serovar Typhimurium S21 acrAB::Kan; procedure, shortened: as §2
[43] = tested on: Salmonella typhimurium; assay: Antimicrobial activity against Salmonella enterica serovar Typhimurium S21-2 gyrA+ with ParC S80I mutation; procedure, shortened: as §1
[44] = tested on: Salmonella typhimurium; assay: Antimicrobial activity against Salmonella enterica serovar Typhimurium S21-4 acrAB::Kan with GyrA S83F, ParC S80I mutation; procedure, shortened: as §1

Measured: MIC

COc1c(N2CCNC(C)C2)c(F)cc2c(=O)c(C(=O)O)cn(C3CC3)c12 (centres undefined) [GATIFLOXACIN]
0.03 µg/mL: [11] | [20] | [22] | [24] | [29] | [31] | [34]
2 µg/mL: [19]
0.12 µg/mL: [15] | [36]
4 µg/mL: [1] | [4] | [30]
< 0.015 µg/mL: [16] | [21] | [28] | [32] | [38] | [39] | [42]
0.25 µg/mL: [12] | [40] | [43]
16 µg/mL: [5]
1 µg/mL: [23] | [37]
8 µg/mL: [2]
0.5 µg/mL: [3] | [10] | [17] | [25] | [26] | [33] | [41]
0.06 µg/mL: all other assays above

Reference: ChEMBL document CHEMBL1142136, “Contribution of target gene mutations and efflux to decreased susceptibility of Salmonella enterica serovar typhimurium to fluoroquinolones and other antimicrobials” (2007)
